Active and inactive are the calls of the source. No cut-off for these calls is given here.
Columns and labels:
[1] = molecular target: Cyclin-dependent kinase 5 (Homo sapiens) (UniProt Q00535); assay: Inhibition of CDK5 in human MV4-11 cells assessed as increase in p27KIP1 level at 5 to 10 uM measured after 24 hrs incubation by Western blot analysis; format: cell-based
In short: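 Cells treated for 24 h; lysates immunoblotted for pAkt (S473), pRB (S780), cyclin D1, p27KIP1, and cleaved caspase 3 and 7 (MOLM-13); at least two independent repeats.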

[2] = molecular target: Cyclin-dependent kinase 5/CDK5 activator 1 (Homo sapiens, UniProt Q00535+Q15078); assay: Inhibition of recombinant full length N-terminal GST tagged human CDK5/p25 expressed in baculovirus infected sf9 cells using histone H1 as substrate at 10 uM measured after 60 mins in presence of ATP by ADP-Glo kinase assay relative to control
[3] = molecular target: Cyclin-dependent kinase 1/cyclin B1 (Homo sapiens, UniProt P06493); assay: Inhibition of CDK1/CyclinB1 (unknown origin) using histone H1 (GGGPATPKKAKKL) as substrate incubated for 80 mins in presence of ATP by ADP-Glo kinase assay; format: protein-complex assay
[4] = molecular target: CDK6/cyclin D3 (Homo sapiens, UniProt Q00534); assay: Inhibition of human recombinant N-terminal GST-tagged CDK6 (M1-A326 residues) and His6 tagged Cyclin D3 (M1-L292 residues) expressed in sf9 cells using histone H1 (GGGPATPKKAKKL) as substrate incubated for 60 mins in presence of ATP by ADP-Glo kinase assay
[5] = molecular target: Cyclin-dependent kinase 2/cyclin E1 (Homo sapiens, UniProt P24941); assay: Inhibition of CDK2/Cyclin E (unknown origin) incubated for 30 to 120 mins in presence of ATP by ADP-Glo kinase assay; format: protein-complex assay
[6] = system: MOLM-13; assay: Induction of apoptosis in human MOLM13 cells assessed as early apoptotic cells at 2.5 uM measured after 24 hrs by Annexin V-FITC/PI staining based flow cytometry (reference value: 3.38%); format: functional
[7] = system: MOLM-13; assay: Induction of apoptosis in human MOLM13 cells assessed as necrotic cells at 10 uM measured after 24 hrs by Annexin V-FITC/PI staining based flow cytometry relative to control; format: functional
[8] = system: MOLM-13; assay: Induction of apoptosis in human MOLM13 cells assessed as viable cells at 10 uM measured after 24 hrs by Annexin V-FITC/PI staining based flow cytometry relative to control; format: functional; conditions: MOLM-13, 24 h, read-out: Activity
[9] = molecular target: Cyclin-dependent kinase 5 (Homo sapiens) (UniProt Q00535); assay: Inhibition of CDK5 in human MOLM13 cells assessed as increase in caspase3/7 activity at 2.5 to 10 uM measured after 24 hrs by caspase-3/7 glo assay; format: cell-based
In short: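 MOLM-13 cells treated 24 h; caspase-3/7 activity measured with […]; at least two independent experiments, values given as mean.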

[10] = species on record: Homo sapiens; assay: Selectivity ratio of Ki for recombinant full length N-terminal GST tagged human CDK2/CyclinA expressed in baculovirus infected sf9 cells using histone H1 as substrate to recombinant full length N-terminal GST tagged human CDK5/p25 expressed in baculovirus infected sf9 cells using histone H1 as substrate by ADP-Glo kinase assay
[11] = system: MV4-11; assay: Cell cycle arrest in human MV4-11 cells assessed as accumulation at G1 phase at 10 uM measured after 24 hrs by propidium iodide staining based flow cytometry relative to control; format: functional
In short: (§1)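 MV4-11 cells treated 24 h at 2.5 and 10 μM; cell-cycle phase distribution (sub-G1, G1, S, G2/M) by flow cytometry; at least two independent experiments, numerical data as mean value.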

[12] = system: MV4-11; assay: Cell cycle arrest in human MV4-11 cells assessed as accumulation at sub G1 phase at 10 uM measured after 24 hrs by propidium iodide staining based flow cytometry relative to control; format: functional; in short: as §1
[13] = system: MV4-11; assay: Cell cycle arrest in human MV4-11 cells assessed as accumulation at S phase at 10 uM measured after 24 hrs by propidium iodide staining based flow cytometry relative to control; format: functional; in short: as §1
[14] = system: MV4-11; assay: Cell cycle arrest in human MV4-11 cells assessed as accumulation at G2/M phase at 10 uM measured after 24 hrs by propidium iodide staining based flow cytometry relative to control; format: functional; in short: as §1

Cyclin-dependent kinase 5 (Homo sapiens), sequence (Q00535 whole entry, looked up): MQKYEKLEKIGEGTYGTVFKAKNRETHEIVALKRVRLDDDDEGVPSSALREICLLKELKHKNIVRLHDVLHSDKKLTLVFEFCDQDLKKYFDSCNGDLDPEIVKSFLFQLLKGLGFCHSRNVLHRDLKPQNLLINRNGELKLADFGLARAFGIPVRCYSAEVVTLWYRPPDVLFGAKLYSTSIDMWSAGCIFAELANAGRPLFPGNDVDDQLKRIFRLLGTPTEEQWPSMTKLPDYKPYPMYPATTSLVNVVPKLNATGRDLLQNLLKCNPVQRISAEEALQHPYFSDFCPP
CDK6/cyclin D3, sequence (P30281 whole entry, the tested form may be a part): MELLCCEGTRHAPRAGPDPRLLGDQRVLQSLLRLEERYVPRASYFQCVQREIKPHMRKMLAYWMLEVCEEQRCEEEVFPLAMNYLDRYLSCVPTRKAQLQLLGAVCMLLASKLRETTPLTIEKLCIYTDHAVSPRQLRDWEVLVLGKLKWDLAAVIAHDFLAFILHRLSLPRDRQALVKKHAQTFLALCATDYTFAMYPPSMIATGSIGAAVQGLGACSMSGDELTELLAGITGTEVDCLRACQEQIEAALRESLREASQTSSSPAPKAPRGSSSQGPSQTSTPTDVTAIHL
CDK6/cyclin D3, sequence (Q00534 whole entry, the tested form may be a part): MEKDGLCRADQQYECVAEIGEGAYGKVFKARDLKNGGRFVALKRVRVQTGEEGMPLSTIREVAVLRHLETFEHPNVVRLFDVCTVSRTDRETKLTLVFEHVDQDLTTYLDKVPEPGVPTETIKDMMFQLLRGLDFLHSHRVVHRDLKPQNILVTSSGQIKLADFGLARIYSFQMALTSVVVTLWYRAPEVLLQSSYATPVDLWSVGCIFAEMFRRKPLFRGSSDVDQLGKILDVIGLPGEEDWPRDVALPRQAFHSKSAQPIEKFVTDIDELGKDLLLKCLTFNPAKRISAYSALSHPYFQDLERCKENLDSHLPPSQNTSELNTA
Cyclin-dependent kinase 1/cyclin B1, sequence (P06493 whole entry, the tested form may be a part): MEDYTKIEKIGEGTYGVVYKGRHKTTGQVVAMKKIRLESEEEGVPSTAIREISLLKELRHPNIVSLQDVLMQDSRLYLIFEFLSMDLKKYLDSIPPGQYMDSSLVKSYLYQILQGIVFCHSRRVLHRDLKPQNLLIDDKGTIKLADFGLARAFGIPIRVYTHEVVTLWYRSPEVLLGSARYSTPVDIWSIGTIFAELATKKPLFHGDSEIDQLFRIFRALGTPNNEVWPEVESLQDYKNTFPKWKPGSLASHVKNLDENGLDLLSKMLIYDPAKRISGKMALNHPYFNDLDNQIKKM
Cyclin-dependent kinase 1/cyclin B1, sequence (P14635 whole entry, further chain, the tested form may be a part): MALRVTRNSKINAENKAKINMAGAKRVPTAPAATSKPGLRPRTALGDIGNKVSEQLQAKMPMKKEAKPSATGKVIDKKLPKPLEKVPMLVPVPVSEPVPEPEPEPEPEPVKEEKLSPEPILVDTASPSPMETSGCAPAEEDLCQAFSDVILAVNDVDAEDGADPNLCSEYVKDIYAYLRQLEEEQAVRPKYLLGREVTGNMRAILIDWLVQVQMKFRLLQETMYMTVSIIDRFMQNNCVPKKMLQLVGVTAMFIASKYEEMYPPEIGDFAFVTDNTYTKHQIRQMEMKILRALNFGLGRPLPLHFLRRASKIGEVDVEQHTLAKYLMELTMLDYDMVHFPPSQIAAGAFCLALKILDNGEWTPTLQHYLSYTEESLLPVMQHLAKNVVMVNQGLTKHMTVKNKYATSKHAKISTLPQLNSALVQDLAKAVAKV
Cyclin-dependent kinase 5/CDK5 activator 1, sequence (Q00535 whole entry): as the sequence (Q00535 whole entry, looked up) above
Cyclin-dependent kinase 5/CDK5 activator 1, sequence (Q15078 99-307 partner limits assumed): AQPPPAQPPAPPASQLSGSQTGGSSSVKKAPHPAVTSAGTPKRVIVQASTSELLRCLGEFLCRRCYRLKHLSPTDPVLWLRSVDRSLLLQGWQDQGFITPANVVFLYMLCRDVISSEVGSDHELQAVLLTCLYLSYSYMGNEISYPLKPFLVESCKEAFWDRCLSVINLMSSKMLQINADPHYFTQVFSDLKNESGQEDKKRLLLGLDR

For `Cc1cccc(Nc2ncc3c(n2)CCCC3)c1`, the Activity [1] was “Active”, the inhibition [2] was 87% and the Ki [3] was 2.36 µM. It also gave a Ki [4] of over 5 µM, a Ki [5] of over 5 µM and an Activity [6] of 8.31%. The Activity [7] was 0.17%, the viability at 10 µM [8] was 61.8% and the Activity [9] was “Active”. It also gave a Ratio Ki [10] of 4.
`NS(=O)(=O)c1cccc(Nc2ncc3c(n2)CCCC3)c1` was tested, and the Activity [11] was 88.08%, the Activity [1] was “Active” and the inhibition [2] was 98%. For the same molecule, the Ki [3] was 2.61 µM, the Ki [4] was 3.01 µM and the Ki [5] was 1 µM. For the same molecule, the Activity [6] was 10.05%, the Activity [9] was “Active” and the Activity [12] was 5.08%. For the same molecule, the Activity [13] was 2.67% and the Activity [14] was 3.15%.

Reference: ChEMBL document CHEMBL4396883, “Discovery of CDK5 Inhibitors through Structure-Guided Approach” (ACS Med Chem Lett, 2019)
